From ChEMBL document CHEMBL1146634, “Sulphonamide-based small molecule VLA-4 antagonists” (Bioorg Med Chem Lett, 2003)

Tests used:
[1] = target: T1, Integrin alpha-4/beta-1 (Homo sapiens, UniProt P05556+P13612); assay: Inhibition of CS-1 fragment binding to Very late antigen 4 (VLA-4) expressed in Ramos cells; assay type: cell-based
[2] = target: T1, Integrin alpha-4/beta-1; assay: Inhibition of CS-1 fragment binding to Very late antigen 4 expressed in Ramos cells in 10% fetal bovine serum(FBS); assay type: cell-based
[3] = test system: Mus musculus; assay: Reduction in eosinophil count in murine asthma model tested in vivo by at a dose of 10 mg/kg (intravenous); assay type: functional
How it was run: (§1)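 Mice were ovalbumin-sensitized and challenged. Twenty-four hours after the final OVA challenge, they were exsanguinated and the right lung lavaged (0.4 mL saline ×3). Total BAL cells were counted, then the pelleted cells were smeared, stained with Discombe's fluid (eosin/acetone) and counterstained with 0.07% methylene blue for eosinophil counts. Inhibition is expressed relative to OVA-challenged animals.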

[4] = test system: Mus musculus; assay: Inhibition of eosinophil infiltration in the murine asthma model tested in vivo at a dose of 5 mg/kg (intravenous); assay type: functional; how it was run: as §1
[5] = Pharmacokinetic property(Vdss) in cynomolgus monkey; assay type: ADME, organism-based; details: cercopithecidae, in vivo; read-out: Vdss
[6] = test system: Mus musculus; assay: Inhibition of eosinophil infiltration in the murine asthma model tested in vivo by po administration at a dose of 10 mg/kg (peroral); assay type: functional; how it was run: as §1
[7] = Plasma clearance in cynomolgus monkey; assay type: ADME, organism-based; details: cercopithecidae
[8] = test system: Mus musculus; assay: Inhibition of eosinophil infiltration in the murine asthma model tested in vivo at a dose of 10 mg/kg (intravenous); assay type: functional; details: route intranasal, in the assay text read “intranasal” for “intravenous”; how it was run: as §1
[9] = test system: Mus musculus; assay: Reduction in eosinophil count in murine asthma model tested in vivo by po administration at a dose of 10 mg/kg (peroral); assay type: functional; how it was run: as §1
[10] = Half-life period in cynomolgus monkey; assay type: ADME; details: cercopithecidae, in vivo
[11] = Cmax in cynomolgus monkey by iv administration; assay type: ADME, organism-based; parameters: route intravenous; details: cercopithecidae, in vivo
[12] = test system: Mus musculus; assay: Inhibition of eosinophil infiltration in the murine asthma model tested in vivo by po administration at a dose of 25 mg/kg (peroral); assay type: functional; how it was run: as §1
[13] = test system: Mus musculus; assay: Eosinophil count in murine asthma model tested in vivo at a dose of 5 mg/kg (intravenous)
[14] = Cmax in cynomolgus monkey by po administration; assay type: ADME, organism-based; parameters: route oral; details: cercopithecidae, in vivo
[15] = Oral bioavailability in cynomolgus monkey; assay type: ADME, organism-based, Macaca fascicularis; details: in vivo
[16] = test system: Mus musculus; assay: Reduction in eosinophil count in murine asthma model tested in vivo by po administration at a dose of 25 mg/kg (peroral); assay type: functional; how it was run: as §1

T1 sequence (P05556 whole entry, the tested form may be a part): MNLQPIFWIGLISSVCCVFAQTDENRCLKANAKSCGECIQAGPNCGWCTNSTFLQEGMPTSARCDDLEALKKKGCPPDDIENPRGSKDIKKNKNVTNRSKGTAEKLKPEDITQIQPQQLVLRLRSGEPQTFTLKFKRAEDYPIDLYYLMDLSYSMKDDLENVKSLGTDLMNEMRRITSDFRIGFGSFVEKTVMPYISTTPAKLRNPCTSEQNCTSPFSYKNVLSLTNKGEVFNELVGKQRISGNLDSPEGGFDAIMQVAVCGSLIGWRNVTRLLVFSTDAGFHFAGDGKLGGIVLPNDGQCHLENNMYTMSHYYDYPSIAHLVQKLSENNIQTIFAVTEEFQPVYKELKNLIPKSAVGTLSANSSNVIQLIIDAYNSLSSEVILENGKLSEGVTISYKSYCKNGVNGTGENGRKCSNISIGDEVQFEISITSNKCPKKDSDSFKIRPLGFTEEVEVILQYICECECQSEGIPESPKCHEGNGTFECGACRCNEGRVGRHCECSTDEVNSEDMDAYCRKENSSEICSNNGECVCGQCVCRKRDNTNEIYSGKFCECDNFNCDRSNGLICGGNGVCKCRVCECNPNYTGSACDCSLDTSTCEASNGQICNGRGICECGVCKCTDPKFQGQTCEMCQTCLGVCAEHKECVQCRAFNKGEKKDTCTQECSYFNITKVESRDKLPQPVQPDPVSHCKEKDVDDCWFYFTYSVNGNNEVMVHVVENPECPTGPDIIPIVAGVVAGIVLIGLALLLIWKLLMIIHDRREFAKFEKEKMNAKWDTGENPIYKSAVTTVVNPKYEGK
T1 sequence (P13612 whole entry, the tested form may be a part): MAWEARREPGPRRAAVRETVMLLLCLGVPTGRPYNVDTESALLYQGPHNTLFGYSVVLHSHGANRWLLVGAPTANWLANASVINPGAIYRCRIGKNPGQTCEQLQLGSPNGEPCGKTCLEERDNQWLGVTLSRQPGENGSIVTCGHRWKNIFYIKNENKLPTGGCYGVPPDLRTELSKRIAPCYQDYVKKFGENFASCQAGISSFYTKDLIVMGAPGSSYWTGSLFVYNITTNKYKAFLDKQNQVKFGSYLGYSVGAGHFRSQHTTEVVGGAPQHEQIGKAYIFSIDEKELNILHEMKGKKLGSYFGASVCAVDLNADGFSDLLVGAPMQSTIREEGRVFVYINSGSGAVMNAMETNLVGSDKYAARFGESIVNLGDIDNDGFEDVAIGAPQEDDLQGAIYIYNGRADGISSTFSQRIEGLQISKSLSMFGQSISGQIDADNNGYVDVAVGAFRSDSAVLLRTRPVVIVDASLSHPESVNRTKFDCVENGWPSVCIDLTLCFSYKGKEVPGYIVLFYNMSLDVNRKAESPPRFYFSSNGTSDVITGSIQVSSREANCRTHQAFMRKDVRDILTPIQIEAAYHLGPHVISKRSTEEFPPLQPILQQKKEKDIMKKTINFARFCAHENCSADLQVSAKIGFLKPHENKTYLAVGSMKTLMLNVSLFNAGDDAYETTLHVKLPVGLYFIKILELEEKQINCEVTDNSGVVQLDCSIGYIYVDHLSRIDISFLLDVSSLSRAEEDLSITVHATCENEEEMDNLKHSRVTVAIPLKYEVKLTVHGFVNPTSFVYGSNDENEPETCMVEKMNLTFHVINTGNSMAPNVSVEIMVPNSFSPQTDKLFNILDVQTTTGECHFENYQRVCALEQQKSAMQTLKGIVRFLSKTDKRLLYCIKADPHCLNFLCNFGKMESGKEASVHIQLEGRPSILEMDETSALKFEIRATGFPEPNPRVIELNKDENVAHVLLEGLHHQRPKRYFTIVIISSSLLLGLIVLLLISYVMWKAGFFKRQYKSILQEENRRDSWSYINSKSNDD

| Structure (SMILES) | IC50 [1] [nM] | IC50 [2] [nM] | further results |
| --- | --- | --- | --- |
| O=C(O)CC[C@H](NS(=O)(=O)c1ccc2ccccc2c1)C(=O)N[C@@H](Cc1ccccc1)C(=O)O | 180 | – | – |
| O=C(O)CN(CC(=O)N[C@@H](Cc1ccc(OCc2c(Cl)cccc2Cl)cc1)C(=O)O)S(=O)(=O)c1ccc(F)cc1 | 0.7 | 10 | – |
| O=C(O)CN(CC(=O)N[C@@H](Cc1ccc(OCc2c(Cl)cccc2Cl)cc1)C(=O)O)S(=O)(=O)c1ccccn1 | 1.5 | 10 | – |
| O=C(O)CN(CC(=O)N[C@@H](Cc1ccc(OCc2c(Cl)cccc2Cl)cc1)C(=O)O)S(=O)(=O)c1ccccc1 | 0.6 | 8 | EOS count [3]: 4.36 10^5 cells; EOS inhibition [4]: 28%; Vd [5]: 0.303 L/kg; EOS inhibition [6]: 69%; clearance [7]: 58.8 mL/min/kg; EOS inhibition [8]: 50%; EOS count [9]: 2.67 10^5 cells; half-life [10]: 6.6 min; Cmax [11]: 528 ng/mL; EOS inhibition [12]: 75%; EOS count [13]: 6.26 10^5 cells; Cmax [14]: 101 ng/mL; bioavailability [15]: 26.9%; EOS count [16]: 2.16 10^5 cells |
| CN([C@@H](CC(=O)O)C(=O)N[C@@H](Cc1ccc(OCc2c(Cl)cccc2Cl)cc1)C(=O)O)S(=O)(=O)c1ccccc1 | 2 | – | – |
| O=C(O)CC[C@H](NS(=O)(=O)c1ccc2ccccc2c1)C(=O)N[C@@H](Cc1ccc(OCc2c(Cl)cccc2Cl)cc1)C(=O)O | 2 | – | – |

Continued by falling IC50 [1], values first:

| IC50 [1] [nM] | IC50 [2] [nM] | Structure (SMILES) | further results |
| --- | --- | --- | --- |
| 1 | – | CN([C@@H](CCC(=O)O)C(=O)N[C@@H](Cc1ccc(OCc2c(Cl)cccc2Cl)cc1)C(=O)O)S(=O)(=O)c1ccc2ccccc2c1 | – |
| 0.8 | 10 | O=C(O)CN(CC(=O)N[C@@H](Cc1ccc(OCc2c(Cl)cccc2Cl)cc1)C(=O)O)S(=O)(=O)c1cccs1 | – |
| 0.1 | 2 | CN([C@@H](CCC(=O)O)C(=O)N[C@@H](Cc1ccc(OCc2c(Cl)cccc2Cl)cc1)C(=O)O)S(=O)(=O)c1ccccc1 | – |
